Test results taken from ChEMBL document CHEMBL1150811, “New modified eremophilanes from the roots of Psacalium radulifolium” (J Nat Prod, 2001).
In brackets after ≈: the same amount, converted by molar mass.

Key:
[1] = test system: Candida albicans; assay: Antimicrobial activity against Candida albicans ATCC 10231; format: functional
Method in brief: (§1)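 Agar dilution: each natural product suspended in 10% DMSO and added at various concentrations to melted agar in Petri dishes; plates incubated 24 h at 37 °C; gentamicin and nystatin as reference standards; run in duplicate.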

[2] = test system: Escherichia coli; assay: Antimicrobial activity against Escherichia coli ATCC 8937; format: functional; method in brief: as §1
[3] = test system: Pseudomonas aeruginosa; assay: Antimicrobial activity against Pseudomonas aeruginosa ATCC 27853; format: functional; method in brief: as §1
[4] = test system: Staphylococcus aureus; assay: Antimicrobial activity against Staphylococcus aureus ATCC 6358
[5] = test system: Artemia salina; assay: Toxicity against Artemia salina; format: organism-based; details: in vivo
[6] = test system: Proteus mirabilis; assay: Antimicrobial activity against Proteus mirabilis ATCC 12453; format: functional; method in brief: as §1

Row | Structure (SMILES) | MIC [1] | MIC [2] | MIC [3] | MIC [4] | LD50 [5] | MIC [6]
1 | COc1c2c(c(C)c3c(C)coc13)[C@@H](C)CC=C2 | > 400 µg/mL | > 400 µg/mL | > 400 µg/mL | 400 µg/mL (≈ 1650 µM) | > 1000 ppm | > 400 µg/mL
2 | C[C@H]1CCCc2c(O)c(O)c3c(c21)COC(=O)C3(C)O (mixture of isomers) | > 400 µg/mL | > 400 µg/mL | > 400 µg/mL | 200 µg/mL | 230 ppm | 
3 | Cc1coc2c1C(C)(O)C1=C(CCC[C@@H]1C)C2=O (mixture of isomers) [cacalone/epi-cacalone] | > 1000 µg/mL | > 1000 µg/mL | > 1000 µg/mL | 250 µg/mL | 269 ppm | > 1000 µg/mL
4 | Cc1coc2c(O)c3c(c(Cc4oc5c(O)c6c(c(C)c5c4C)[C@@H](C)CCC6)c12)[C@@H](C)CCC3 [ADENOSTIN A] | > 400 µg/mL | > 400 µg/mL | > 400 µg/mL | 50 µg/mL (≈ 109 µM) | 230 ppm | 
5 | Cc1coc2c(O)c3c(c(C)c12)[C@@H](C)CCC3 [CACALOL] | 12 µg/mL (≈ 52.1 µM) | 25 µg/mL (≈ 109 µM) | > 400 µg/mL | 12 µg/mL (≈ 52.1 µM) | 12 ppm | 12 µg/mL (≈ 52.1 µM)
6 | CC(=O)O[C@@H]1c2c(C)coc2C(=O)C2=CCC[C@H](C)[C@]21C [DECOMPOSTIN] | > 400 µg/mL | > 400 µg/mL | > 400 µg/mL | > 400 µg/mL | > 1000 ppm | > 400 µg/mL
7 | C/C=C\C(=O)O[C@@H]1c2c(C)coc2C(=O)C2=CCC[C@H](C)[C@]21C [NEOADENOSTYLONE] | > 400 µg/mL | > 400 µg/mL | > 400 µg/mL | > 400 µg/mL | 21.7 ppm | 
8 | COc1c2c(c(C)c3c1OC(=O)[C@@]3(C)O)[C@@H](C)CCC2 [RADULIFOLIN B] | > 400 µg/mL | > 400 µg/mL | > 400 µg/mL | 100 µg/mL (≈ 362 µM) | 52.5 ppm | 
